Bioassay records (PubChem)
GSK3A inh = inhibitors of human GSK-3 alpha kinase. inhibition, % at 10 µM. ADP-Glo luminescence, 60 min. actives 0.1% (n = 320,000). P49840;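 active means more than half of replicates show inhibition above 20%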;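 further: GST-tagged GSK-3 alpha with peptide substrate and 25 µM ATP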
STK33 inh = inhibitors of human STK33 kinase; actives 0.073% (n = 320,000); Q9BYT3; inhibition, % at 10 µM; AID 2661; purified STK33, MBP phosphorylation, ADP-Glo luminescence;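 active means inhibition at or above 25%, using the most active replicate where run in duplicate; inactive means inhibition below 25%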
Lipid droplet = hepatic lipid droplet formation modulation. inhibition, % at 6.5 µM. actives 0.4% (n = 240,000). AML12 mouse hepatocytes, oleate lipid droplets, BODIPY imaging. AID 1656;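 active means lipid droplet intensity inhibited by at least 50%, with more than 500 cells counted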
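Material – AML12 mouse liver cells · Also added – oleate loading, 100 µM · Compound dosing – 6.5 µM single-point dosing · Times – overnight treatment with compound plus oleate · Measured by – fluorescence imaging, 20x objective, two fields per well · Read-out – percent inhibition of filter-corrected integrated lipid droplet intensity per well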
Rce1 inh = yeast Ras-converting enzyme inhibition. calls only. actives 0.27% (n = 290,000). AID 2563. yeast membranes, quenched prenylated peptide cleavage fluorescence;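 active means fall in fluorescence gain of 50% or more versus controls, with final raw signal at or below 3038400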
Target sequence (Q03530 whole entry, looked up): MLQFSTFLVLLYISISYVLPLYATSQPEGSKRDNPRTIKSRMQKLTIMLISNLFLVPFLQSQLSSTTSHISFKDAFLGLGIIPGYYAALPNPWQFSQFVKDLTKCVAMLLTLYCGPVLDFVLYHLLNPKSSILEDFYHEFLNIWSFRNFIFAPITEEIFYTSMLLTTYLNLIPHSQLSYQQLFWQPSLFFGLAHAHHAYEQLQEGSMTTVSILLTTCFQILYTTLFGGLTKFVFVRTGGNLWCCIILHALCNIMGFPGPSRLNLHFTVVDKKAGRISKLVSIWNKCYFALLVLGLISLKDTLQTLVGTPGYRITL
HSV replic up = HSV replication enhancement; HSV replication augmentation in cells, fold increase; maximum fold increase; actives 0.005% (n = 220,000); AID 1956; in the data active means maximum fold increase above about 1.5; tested in PC3 cells
GSK3B inh = inhibitors of human GSK3beta kinase. P49841. AID 2097. GST-GSK3beta kinase, ADP-Glo luminescence, 60 min; hits give low values. activity score (negative = inhibition), % at 10 µM. actives 0.038% (n = 300,000);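 active means more than half of replicate wells score below -50%, meaning over 50% inhibition versus plate controls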
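Assay system: GST-tagged human GSK3beta kinase, cell-free; Input: 1.6 ng GSK3beta; Medium: Tris/MgCl2 kinase buffer; Timing: 60 min enzyme reaction, room temperature; Signal: ADP-Glo luminescence quantifying ADP generated by kinase; Evaluation: score relative to plate controls; Benchmarks: DMSO neutral wells and GW8510 at 20 µM as positive.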
Hep lipid conf = confirmation of inhibitors of hepatic lipid droplet formation; inhibition, % at 5.2 µM; actives 65% (n = 870); AML12 mouse hepatocytes, BODIPY lipid droplet imaging; droplets induced with 100 µM oleic acid; AID 463183; shares compounds with Lipid droplet;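 active means inhibition of lipid droplet metric at least 50%, with more than 300 cells in each of four replicates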
AML12 cytotox = counter-screen for cytotoxicity in AML12 mouse hepatocytes; shares compounds with Lipid droplet; DAPI nuclear morphology cytotoxicity imaging; hits give high values; cells fed 100 µM oleate overnight; z-score at 5 µM; actives 3% (n = 870); AID 463200; in the data active means z-score above about 6.3;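 further: compound exposure lasted overnight at 37 °C before fixation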
AML12 tox ATP = AML12 hepatocyte cytotoxicity, confirmed; 530 tested, under 10 active; AML12 mouse hepatocyte viability, ATP luminescence; cells loaded with 100 µM oleic acid; AID 463219; cytotoxicity, % at 50 µM; shares compounds with Lipid droplet;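 active means cytotoxicity above 50% in each of four replicates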;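 further: compound exposure lasted overnight at 37 °C before the ATP read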
Of the large screens only hits and unclear results are named; the others gave an inactive call (follow-up assays come after a bar, where shown). Compounds with a hit are over-represented: about 0.7% of the library has one in this group of screens.

N#C/C(=C\c1ccc(-c2ccccc2[N+](=O)[O-])o1)C(=O)Nc1nc(-c2cccs2)cs1	Lipid droplet 72.1 | Hep lipid conf 101.2 | AML12 cytotox inactive | AML12 tox ATP inactive
CCCc1c(C(=O)N/N=C/c2cccc3ccccc23)nnn1-c1nonc1N	none (no result: HSV replic up)
COC(=O)[C@]12C(=O)NC[C@H](CN1c1ccc(Cl)c(C)c1)N2C	none (no result: Lipid droplet, Rce1 inh, HSV replic up, GSK3B inh)
CCOC(=O)C1CCN(C(=O)C2(NC(=O)Nc3ccccc3C)CCCCC2)CC1	Lipid droplet 81.3 (no result: HSV replic up) | Hep lipid conf 98.0 | AML12 cytotox inactive | AML12 tox ATP inactive
O=C(CN1C(=O)NC2(CCOc3ccccc32)C1=O)c1ccc(Cl)cc1 (stereo unspecified)	none (no result: Lipid droplet, HSV replic up)
Cc1cccc(Nc2ncnc3ccccc23)c1	Lipid droplet 66 | Hep lipid conf 53 | AML12 cytotox 13
CCc1nn(C)c(N)c1C	none
COc1ccc(CCNC(=O)c2cc(-c3ccccc3)c(N3CCOCC3)s2)c(OC)c1OC	Lipid droplet 96.2 (no result: HSV replic up) | Hep lipid conf 107.0 | AML12 cytotox inactive | AML12 tox ATP inactive
COc1ccc(S(=O)(=O)N2CCOCC2)cc1NC(=O)CN1CCN(C)CC1	none (no result: Lipid droplet, HSV replic up)
Cc1cccc(-n2ncc3c2CCCC3NC(=O)C2(C(N)=O)CC2)c1C (stereo unspecified)	none (no result: Rce1 inh, HSV replic up)
Cc1cccc(Nc2nc(N)c([N+](=O)[O-])c(N3CCCC(C)C3)n2)c1 (stereo unspecified)	Lipid droplet 62 | Hep lipid conf 91 | AML12 cytotox inactive | AML12 tox ATP 74
COc1ccc(N=Nc2nc(-c3ccccc3)c(-c3ccccc3)[nH]2)cc1	Lipid droplet 99.8 (no result: GSK3A inh, STK33 inh) | Hep lipid conf 107.9 | AML12 cytotox inactive | AML12 tox ATP inactive
CCc1c(C#N)c(SCCC(=O)Nc2ccc(OC)cc2)nc2c1C(=O)CC(C)(C)C2	Lipid droplet 54.1 | Hep lipid conf 88.8 | AML12 cytotox inactive | AML12 tox ATP inactive
CC1(C)Nc2ccc(O)cc2-c2c1ssc2=S	none
CCCc1nc2ccccc2c(C(=O)OC(C)C(=O)NCc2ccc3c(c2)OCO3)c1CC (stereo unspecified)	Lipid droplet 84 | Hep lipid conf 103 | AML12 cytotox inactive | AML12 tox ATP inactive
CC(C)c1nc2cc(C(=O)N3CCNC(=O)C3c3cccc(F)c3)ccc2o1 (stereo unspecified)	none (no result: HSV replic up)
O=C(Nc1cc2cccc([N+](=O)[O-])c2oc1=O)c1cccs1	none (no result: Rce1 inh)
Cc1cccc(Oc2ccc(Cl)cc2N)c1	Lipid droplet 58 | Hep lipid conf inactive | AML12 cytotox inactive
Cc1ccc(C(=O)NCCNC(=O)c2ccc(C)nc2)cc1	Lipid droplet 56 (no result: HSV replic up) | Hep lipid conf 91 | AML12 cytotox inactive | AML12 tox ATP inactive
CCOc1ccc(CCNC(=O)CCc2nnc3ccc(N4CCCCC4)nn23)cc1OCC	Lipid droplet 86.5 (no result: HSV replic up) | Hep lipid conf 108.8 | AML12 cytotox inactive | AML12 tox ATP inactive
O=C(CNC(=O)/C=C/c1ccco1)N=Nc1c(O)[nH]c2ccccc12	none (no result: HSV replic up)
Cc1cccc(N/C(N)=N/c2nc3c(c(=O)[nH]2)CCCC3)c1	none
CC(C)(C)c1ccc(-c2csc(NNC3=NCCCCC3)n2)cc1	Lipid droplet 59.7 | Hep lipid conf 99.8 | AML12 cytotox inactive | AML12 tox ATP inactive
COc1cccc2c1cc1c(=O)n(CC(=O)NCc3ccccn3)nc(C)n12	none (no result: HSV replic up)
COc1ccc(CCNC(=O)c2ccc(CNc3nc(=S)[nH]c4ccccc34)cc2)cc1OC	Lipid droplet 52 | Hep lipid conf 101 | AML12 cytotox inactive | AML12 tox ATP inactive
